Measurements reported in ChEMBL document CHEMBL1124244, “Design and synthesis of a series of combined vasodilator/beta-adrenoceptor antagonists based on 6-arylpyridazinones” (1988).

How the values were obtained:
Rattus norvegicus [1] = assay: Dose required to produce a fall in blood pressure of 40 mmHg in the anesthetized rat; assay type: functional
Procedure, shortened: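 Anesthetized normotensive rats dosed by intravenous injection. ED40 (μmol kg⁻¹) is dose lowering blood pressure by 40 mmHg, taken from a dose-response curve. At least three animals, minimum three doses; 95% confidence intervals via Fieller's theorem.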

[2] = biological target: Adrenergic receptor beta (Homo sapiens) (UniProt P08588+P07550+P13945); assay: Intrinsic Sympathomimetic Activity (ISA) determined from the ratio of the maximal compound and isoprenaline induced tachycardia in anesthetized ganglion blocked cats following intravenous administration; assay type: functional, organism-based; conditions: Felis catus; target entry is the homologue from another species
Procedure, shortened: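 Ganglion-blocked (pempidine 5 mg kg⁻¹ iv) anesthetized cats at 37 °C; heart rate from blood pressure pulse. Full isoprenaline dose-response (0.01–10 μg kg⁻¹) obtained first. Cannula washed with saline, then cumulative iv dose-response to compound in 50% PEG 400, raised until maximal heart-rate increase. ISA is the ratio of maximal compound-induced to isoprenaline-induced tachycardia.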

[3] = biological target: Beta-1 adrenergic receptor (Homo sapiens) (UniProt P08588); conditions: Felis catus
Rattus norvegicus [4] = assay: Dose required to produce a 50% increase in blood flow to the autoperfused hindquarters of the anesthetized rat; assay type: functional
Procedure, shortened: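 Anesthetized normotensive rats with autoperfused hindquarters. Intravenous bolus doses. ED50 (μmol kg⁻¹) is dose giving 50% increase in hindquarter blood flow, read from a dose-response curve. At least three animals at a minimum of three doses; 95% confidence intervals by Fieller's theorem.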

[5] = biological target: Beta-1 adrenergic receptor (Homo sapiens) (UniProt P08588); assay: Beta-1 adrenergic receptor antagonsim of compound expressed as inhibition of isoprenaline-induced tachycardia in the ganglion-blocked anesthetized cat; assay type: functional; conditions: Felis catus
Procedure, shortened: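 Ganglion-blocked anesthetized cats (pempidine 5 mg kg⁻¹ iv, left to stabilize; rectal temperature held at 37 °C; heart rate from blood pressure pulse). Compounds given iv via cephalic vein. ID50 is dose for 50% inhibition of standard isoprenaline-induced tachycardia. Percent inhibition logit-transformed; ≥3 animals, ≥3 doses; 95% confidence limits by Fieller's theorem.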

Felis catus [6] = assay: Beta-1-adrenoceptor antagonsim of compound expressed as inhibition of isoprenaline-induced tachycardia in the ganglion-blocked anesthetized cat at 10 uM/Kg dose; assay type: functional
Felis catus [7] = assay: Intrinsic Sympathomimetic Activity(ISA) determined from the ratio of the maximal compound and isoprenaline induced tachycardia in anesthetized ganglion blocked cats following intravenous administration; assay type: functional
Procedure, shortened: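 Anaesthetised cats; cephalic vein cannulated; rectal temperature held at 37 °C. Ganglion block with pempidine 5 mg kg⁻¹ iv, then waited for BP and heart rate to stabilise. Heart rate taken from the BP pulse. Isoprenaline tachycardia curve run at 0.01–10 μg kg⁻¹ iv, then a cumulative compound curve in 50% PEG 400, raised to maximal tachycardia. ISA = maximal compound/isoprenaline tachycardia ratio.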

Sequence of Beta-1 adrenergic receptor (Homo sapiens) (P08588 whole entry, looked up, the tested form may be a part): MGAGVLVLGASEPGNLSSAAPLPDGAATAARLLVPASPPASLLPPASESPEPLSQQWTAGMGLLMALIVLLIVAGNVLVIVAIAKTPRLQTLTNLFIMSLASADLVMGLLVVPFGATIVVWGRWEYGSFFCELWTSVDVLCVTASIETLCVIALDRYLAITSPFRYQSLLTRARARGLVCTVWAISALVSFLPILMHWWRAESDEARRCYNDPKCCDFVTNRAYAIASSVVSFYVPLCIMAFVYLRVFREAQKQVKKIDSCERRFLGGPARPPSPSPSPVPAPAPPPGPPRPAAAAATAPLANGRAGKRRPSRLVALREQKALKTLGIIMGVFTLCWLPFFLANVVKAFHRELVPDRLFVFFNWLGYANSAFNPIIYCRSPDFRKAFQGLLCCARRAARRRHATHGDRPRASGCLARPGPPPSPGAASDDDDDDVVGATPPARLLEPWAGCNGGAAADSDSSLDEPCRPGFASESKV

ISA [2] | ID50 [3] | ID50 [5] | Compound | ED40 (Rattus norvegicus [1]) | ED50 (Rattus norvegicus [4]) | Inhibition (Felis catus [6]) | ISA (Felis catus [7])
0.05 | 1 µmol/kg |  | CC1CC(=O)NN=C1c1ccc(NC(=O)CCNCC(O)COc2ccc(CCOCC3CC3)cc2)cc1 (stereo unspecified) | 2.4 µM/kg | 1.6 µmol/kg |  | 
< 0.3 | 4 µmol/kg |  | CC1CC(=O)NN=C1c1ccc(NC(=O)CCNCC(O)COc2ccccc2S(C)(=O)=O)cc1.Cl (stereo unspecified) | 3.9 µM/kg | 2.4 µmol/kg |  | 
0.48 | 0.7 µmol/kg |  | COc1ccccc1OCC(O)CNCCC(=O)Nc1ccc(C2=NNC(=O)CC2C)cc1 (stereo unspecified) | 2 µM/kg | 3 µmol/kg |  | 
0.59 |  |  | Cc1ccccc1OCC(O)CNCCC(=O)Nc1ccc(C2=NNC(=O)CC2C)cc1 (stereo unspecified) | 0.5 µM/kg | 2 µmol/kg |  | 
0.63 |  |  | CC1CC(=O)NN=C1c1ccc(NC(=O)CCNCC(O)COc2ccccc2C#N)cc1 (stereo unspecified) | 1 µM/kg | 2.3 µmol/kg |  | 
0.37 | 2.6 µmol/kg |  | COc1ccccc1OCC(O)CNCC(=O)Nc1ccc(C2=NNC(=O)CC2C)cc1 (stereo unspecified) | <4 µM/kg | 3 µmol/kg |  | 
0.04 | 2 µmol/kg |  | COCCc1ccc(OCC(O)CNCCC(=O)Nc2ccc(C3=NNC(=O)CC3C)cc2)cc1 (stereo unspecified) | 3 µM/kg | 6 µmol/kg |  | 
0.14 | 0.6 µmol/kg |  | Cc1cccc(OCC(O)CNCCC(=O)Nc2ccc(C3=NNC(=O)CC3C)cc2)c1C (stereo unspecified) | 2.5 µM/kg | 2.4 µmol/kg |  | 
0.46 | 0.09 µmol/kg |  | CC1CC(=O)NN=C1c1ccc(NC(=O)CCNCC(O)COc2cccc3[nH]ccc23)cc1.Cl (stereo unspecified) | 2.9 µM/kg | 4.4 µmol/kg |  | 
0.86 |  |  | Br.CC1CC(=O)NN=C1c1ccc(NC(=O)CCNCC(O)COc2ccccc2)cc1 (stereo unspecified) | 0.6 µM/kg | 1.5 µmol/kg |  | 

The next lines start with the compound.

Compound | ISA [2] | ID50 [3] | ID50 [5] | ED40 (Rattus norvegicus [1]) | ED50 (Rattus norvegicus [4]) | Inhibition (Felis catus [6]) | ISA (Felis catus [7])
Cc1ccccc1OCC(O)CNCC(=O)Nc1ccc(C2=NNC(=O)CC2C)cc1 (stereo unspecified) |  | > 5 µmol/kg |  | <2 µM/kg | 2.7 µmol/kg |  | 
CC1CC(=O)NN=C1c1ccc(NC(=O)CCN)cc1 (stereo unspecified) |  |  |  | 0.2 µM/kg | 0.2 µmol/kg |  | 
Cc1ccccc1OCC(O)CNCC(=O)Nc1ccc(C2=NNC(=O)CC2)cc1 (stereo unspecified) | 0.55 |  | 9 µmol/kg | 6 µM/kg | 2 µmol/kg |  | 
Nc1ccc(-c2ccc(O)nn2)cc1 |  |  |  | 1 µM/kg | 20 µmol/kg |  | 
CC1CC(=O)NN=C1c1ccc(NC(=O)CNCC(O)COc2ccccc2C#N)cc1 (stereo unspecified) | 0.53 | > 8 µmol/kg |  | 2 µM/kg | 0.9 µmol/kg |  | 
C=CCOc1ccccc1OCC(O)CNC(C)C (stereo unspecified) | 0.2 | 0.04 µmol/kg |  |  |  |  | 
N#Cc1ccccc1OCC(O)CNCCC(=O)Nc1ccc(C2=NNC(=O)CC2)cc1 (stereo unspecified) |  | > 1 µmol/kg |  | 3.5 µM/kg | 1.7 µmol/kg |  | 
O=C1CCC(c2ccc(NC(=O)CNCC(O)COc3cccc4ccccc34)cc2)=NN1 (stereo unspecified) | 0.1 |  |  | 28 µM/kg | 1.4 µmol/kg | 30% | 
NNc1nncc2ccccc12 [HYDRALAZINE] |  |  |  | 1 µM/kg | 0.6 µmol/kg |  | 
CC(=O)Nc1ccc(C2=NNC(=O)CC2)cc1 |  |  |  | 1 µM/kg | 4 µmol/kg |  | 
CC1CC(=O)NN=C1c1ccc(NC(=O)CCNCC(O)COc2ccccc2N2CCOCC2)cc1 (stereo unspecified) | 0.24 | 0.5 µmol/kg |  | 3.6 µM/kg | 1.8 µmol/kg |  | 
Cc1ccccc1OCC(O)CNCCC(=O)Nc1ccc(C2=NNC(=O)CC2)cc1 (stereo unspecified) | 0.14 | 1.4 µmol/kg |  | 9.4 µM/kg | 6 µmol/kg |  | 
CC(C)(C)NCC(O)COc1ccccc1-c1ccc(NN)nn1 (stereo unspecified) [PRIZIDILOL] | 0.2 | 0.06 µmol/kg |  | 14 µM/kg | 10 µmol/kg |  | 
N#Cc1ccccc1OCC(O)CNCC(=O)Nc1ccc(C2=NNC(=O)CC2)cc1 (stereo unspecified) | 0.55 |  |  | 30 µM/kg | 14 µmol/kg |  | 
CC(=O)Nc1ccc(C2=NNC(=O)CC2C)cc1 (stereo unspecified) |  |  |  | 0.18 µM/kg | 0.1 µmol/kg |  | 
COc1ccccc1OCC(O)CNCC(=O)Nc1ccc(C2=NNC(=O)CC2)cc1 (stereo unspecified) | 0.42 | 10 µmol/kg |  | 11.5 µM/kg | 4.6 µmol/kg |  | 
CC(C)NCC(O)COc1cccc2[nH]ccc12 (stereo unspecified) [PINDOLOL] |  |  |  |  |  |  | 0.7
COc1ccccc1OCC(O)CNCCC(=O)Nc1ccc(C2=NNC(=O)CC2)cc1 (stereo unspecified) | 0.6 | 0.7 µmol/kg |  | 11 µM/kg | 4.3 µmol/kg |  | 
